Series [1] in a line: Solubility in PBS buffer at pH 7.4. Type of series: physicochemical. The gist of the method:
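Solubility measured in phosphate buffered saline, pH 7.4.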

Series [2] has as its target T1, Transient receptor potential cation channel subfamily A member 1 (Homo sapiens, UniProt O75762). Kind of series: Antagonist activity at human TRPA1 assessed as inhibition of AITC-induced calcium uptake at 2 uM by [45Ca2+] fluorimetry assay. The gist of the method:
(§1)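 45Ca2+ uptake fluorimetry in cells expressing rat or human TRPA1, run in parallel for both species. The value is single-point percent inhibition at 2 µM test compound, reported when no IC50 was obtained. Compounds were also run without agonist to check for channel agonism.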

Series [3] has as its target Transient receptor potential cation channel subfamily A member 1 (Rattus norvegicus) (UniProt Q6RI86). The experiment in a line: Antagonist activity at rat TRPA1 assessed as inhibition of AITC-induced calcium uptake at 2 uM by [45Ca2+] fluorimetry assay. The gist of the method: as §1
A short description of series [4]: Clearance in human liver microsomes. Type of series: ADME. As to conditions: read-out: CLH.
Series [5] has as its target T2, Transient receptor potential cation channel subfamily A member 1 (Rattus norvegicus, UniProt Q6RI86). Kind of series: Agonist activity at rat TRPA1 by [45Ca2+] fluorimetry assay.
A short description of series [6]: Clearance in rat liver microsomes. Type of series: ADME. As to conditions: read-out: CLH. In general terms: Liver microsomes are vesicles of endoplasmic reticulum, rich in cytochrome P450 enzymes.
A short description of series [7]: Solubility in fasted state simulated intestinal fluid at pH 6.8. It is filed as ADME.
The target of series [8] is T2, Transient receptor potential cation channel subfamily A member 1. The experiment in a line: Antagonist activity at rat TRPA1 assessed as inhibition of AITC-induced calcium uptake by [45Ca2+] fluorimetry assay. The procedure, abridged: (§2)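 Antagonism read by 45Ca2+ fluorimetry in cells expressing rat or human TRPA1. IC50 determined. Where no IC50 was obtained, % inhibition was measured at a single 2 μM point.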

Series [9] is described as follows: Solubility in 0.01 N HCl solution in water. Type of series: physicochemical. The gist of the method: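 Solubility measured in 0.01 N hydrogen chloride solution in water.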
Series [10] addresses T1, Transient receptor potential cation channel subfamily A member 1. The experiment in a line: Antagonist activity at human TRPA1 assessed as inhibition of AITC-induced calcium uptake by [45Ca2+] fluorimetry assay. The procedure, abridged:
as §2

The target is the same in series [11]. The experiment in a line: Agonist activity at human TRPA1 by [45Ca2+] fluorimetry assay.
Series [12] can be described thus: Clearance in Sprague-Dawley rat at 0.5 mg/kg, iv. It is filed as ADME, organism-based. Set-up: dose 0.5 mg/kg, route intravenous. As to conditions: in vivo. The gist of the method:
(§3)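 Male Sprague-Dawley rats (n = 3) given 0.5 mg/kg iv in DMSO.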

Series [13] can be described thus: Half life in Sprague-Dawley rat at 0.5 mg/kg, iv. Type of series: ADME, organism-based. Set-up: dose 0.5 mg/kg, route intravenous. The following applies: in vivo. The procedure, abridged: as §3
The nature of series [14]: Volume of distribution at steady state in Sprague-Dawley rat at 0.5 mg/kg, iv. Type of series: ADME, organism-based. The arrangement: dose 0.5 mg/kg, route intravenous. The following applies: in vivo, read-out: Vdss. The procedure, abridged:
as §3

The nature of series [15]: Oral bioavailability in fasted Sprague-Dawley rat at 10 mg/kg. The following applies: in vivo. It is filed as ADME, organism-based. The gist of the method:
(§4)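 Male Sprague-Dawley rats (n = 3) dosed po in 2% HPMC, 1% Tween 80 in H2O, pH 2.2 with MSA. Animals fasted during the PK study.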

Series [16] can be described thus: Fraction unbound in rat plasma by equilibrium dialysis method. Type of series: ADME, cell-free.
Series [17] has as its system Rattus norvegicus. Kind of series: Unbound clearance in Sprague-Dawley rat at 0.5 mg/kg, iv. Type of series: ADME, organism-based. The arrangement: dose 0.5 mg/kg, route intravenous. As to conditions: in vivo. The procedure, abridged: as §3
Series [18] concerns Rattus norvegicus. The experiment in a line: fCmax in fasted Sprague-Dawley rat at 10 mg/kg, po. It is filed as ADME, organism-based. The arrangement: dose 10 mg/kg, route oral. As to conditions: in vivo. The procedure, abridged: as §4
For the next series, the system named is Plasma. The experiment in a line: Unbound plasma concentration in Harlan Sprague-Dawley rat model of AITC-induced flinching at 100 mg/kg, po after 1 hr. The arrangement: dose 100 mg/kg, route oral. The following applies: in vivo. Type of series: ADME, organism-based. The gist of the method:
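Male Harlan Sprague-Dawley rats dosed orally in 2% HPMC/1% Tween-80, with a 0.1% AITC paw challenge at 1 h. Unbound plasma concentration determined with n=8, 6 and 8 for the 10, 30 and 100 mg/kg doses respectively.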

Series [19] is filed under the species Rattus norvegicus. As to conditions: Harlan Sprague-Dawley, 100 mg/kg.

Values after ≈ are worked out from the molar mass of the structure shown. Active and inactive are the calls of the source. The calls are words filed in the database; no cut-off is given here. Bounds are passed on as bounds.

T2 sequence (Q6RI86 whole entry): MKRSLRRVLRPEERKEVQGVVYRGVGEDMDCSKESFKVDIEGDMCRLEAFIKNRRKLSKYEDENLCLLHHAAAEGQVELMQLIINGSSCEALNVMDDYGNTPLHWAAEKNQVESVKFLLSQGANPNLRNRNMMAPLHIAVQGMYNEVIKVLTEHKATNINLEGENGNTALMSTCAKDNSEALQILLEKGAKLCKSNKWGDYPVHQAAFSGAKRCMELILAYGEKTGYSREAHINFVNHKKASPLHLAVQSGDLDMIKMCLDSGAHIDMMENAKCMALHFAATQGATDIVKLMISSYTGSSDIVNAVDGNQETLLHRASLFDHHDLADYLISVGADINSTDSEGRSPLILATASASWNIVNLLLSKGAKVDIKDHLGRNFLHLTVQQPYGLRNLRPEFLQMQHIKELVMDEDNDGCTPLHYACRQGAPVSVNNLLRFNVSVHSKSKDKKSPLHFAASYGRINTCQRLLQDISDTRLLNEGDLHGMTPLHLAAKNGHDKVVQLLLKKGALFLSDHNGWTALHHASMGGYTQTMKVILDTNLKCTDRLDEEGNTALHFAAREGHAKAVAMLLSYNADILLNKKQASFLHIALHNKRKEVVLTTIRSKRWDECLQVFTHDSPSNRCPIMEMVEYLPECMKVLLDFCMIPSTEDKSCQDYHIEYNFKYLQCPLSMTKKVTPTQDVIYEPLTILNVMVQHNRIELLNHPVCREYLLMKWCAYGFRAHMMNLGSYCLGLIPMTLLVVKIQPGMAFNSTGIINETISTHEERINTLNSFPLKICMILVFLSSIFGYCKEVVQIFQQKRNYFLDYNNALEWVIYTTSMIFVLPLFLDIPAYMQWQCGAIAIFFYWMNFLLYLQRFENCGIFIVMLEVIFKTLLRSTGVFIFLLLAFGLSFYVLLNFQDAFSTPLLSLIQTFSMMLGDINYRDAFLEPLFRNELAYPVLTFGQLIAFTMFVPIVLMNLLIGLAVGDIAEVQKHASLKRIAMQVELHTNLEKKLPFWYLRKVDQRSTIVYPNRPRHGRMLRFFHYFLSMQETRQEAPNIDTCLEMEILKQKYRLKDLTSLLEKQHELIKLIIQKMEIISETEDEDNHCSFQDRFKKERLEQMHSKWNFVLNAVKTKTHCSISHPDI
T1 sequence (O75762 whole entry): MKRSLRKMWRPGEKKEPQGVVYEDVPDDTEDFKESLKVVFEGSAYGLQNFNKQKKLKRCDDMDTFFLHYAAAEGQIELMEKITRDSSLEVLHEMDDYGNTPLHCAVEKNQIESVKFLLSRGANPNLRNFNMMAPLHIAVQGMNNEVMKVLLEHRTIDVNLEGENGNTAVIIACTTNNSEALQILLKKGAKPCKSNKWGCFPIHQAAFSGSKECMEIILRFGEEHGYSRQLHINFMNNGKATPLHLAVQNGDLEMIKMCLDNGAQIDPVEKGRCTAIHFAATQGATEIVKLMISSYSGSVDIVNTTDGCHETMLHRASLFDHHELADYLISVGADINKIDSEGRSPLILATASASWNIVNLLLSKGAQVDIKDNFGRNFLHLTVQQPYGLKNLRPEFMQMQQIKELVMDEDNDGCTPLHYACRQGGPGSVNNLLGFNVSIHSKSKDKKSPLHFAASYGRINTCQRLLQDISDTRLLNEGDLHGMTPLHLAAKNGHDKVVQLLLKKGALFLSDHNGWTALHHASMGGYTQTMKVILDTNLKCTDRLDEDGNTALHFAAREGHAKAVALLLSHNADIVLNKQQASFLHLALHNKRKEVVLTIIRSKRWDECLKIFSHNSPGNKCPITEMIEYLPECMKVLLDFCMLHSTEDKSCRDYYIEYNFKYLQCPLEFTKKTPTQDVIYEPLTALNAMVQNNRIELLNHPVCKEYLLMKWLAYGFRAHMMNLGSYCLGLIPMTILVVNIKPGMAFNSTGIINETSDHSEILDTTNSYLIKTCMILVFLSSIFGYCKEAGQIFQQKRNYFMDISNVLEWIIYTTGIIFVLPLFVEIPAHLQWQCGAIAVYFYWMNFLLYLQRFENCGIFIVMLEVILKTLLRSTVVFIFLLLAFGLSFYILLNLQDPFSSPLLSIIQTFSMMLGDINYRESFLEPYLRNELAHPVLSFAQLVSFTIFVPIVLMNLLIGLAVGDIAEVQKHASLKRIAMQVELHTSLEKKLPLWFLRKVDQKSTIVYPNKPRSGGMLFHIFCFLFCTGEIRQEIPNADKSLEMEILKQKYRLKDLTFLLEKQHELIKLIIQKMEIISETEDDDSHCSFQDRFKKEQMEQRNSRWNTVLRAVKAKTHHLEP
Transient receptor potential cation channel subfamily A member 1 (Rattus norvegicus), sequence (Q6RI86 whole entry): as the sequence (Q6RI86 whole entry) above

One may read the solubility as how much of the substance goes into solution per volume. Broadly, the inhibition is the percentage by which the read-out fell short of the control. As a reminder, the EC50 is the concentration needed to bring the measured effect to its halfway point. A higher EC50 goes with weaker potency. By IC50 is commonly meant the point on the concentration scale where inhibition reaches its midpoint. Consider `COCCCOc1ccnc(C2NC(=S)NC3=C2C(=O)c2ccccc23)c1` (stereo unspecified), for which the results for the solubility in series [1], in series [7] and in [9] were 62 µg/mL (≈ 163 µM), 39 µg/mL (≈ 102 µM) and 500 µg/mL (≈ 1310 µM), respectively. The results for the inhibition in series [2] and in series [3] were 1% and 0%, respectively. Also, the microsomal CLint in series [4] came to 43 µL/min/mg; in [6], 220 µL/min/mg. The EC50 in series [5] and in [11] was more than 40000 nM each time. Moreover, the IC50 in series [8] and in [10] was more than 2000 nM in each case.

As a reminder, the clearance is the rate of elimination divided by the concentration. A lower clearance goes with a low capacity for elimination. A word on the half-life: it is the time in which the quantity being followed falls by half. Lower therefore signals rapid decline. As usually defined, the bioavailability is the share of a dose that reaches the circulation, judged against a reference dose that is usually intravenous. Low values mean little systemic uptake, high ones much systemic uptake. For orientation: fraction unbound means free concentration divided by total concentration. For the compound `COCCCOc1cccc([C@H]2NC(=S)NC3=C2C(=O)c2ccccc23)c1`, the solubility in [1] is 4 µg/mL (≈ 10.5 µM); in series [7], 12 µg/mL (≈ 31.5 µM); in series [9], 5 µg/mL (≈ 13.1 µM). The compound further had a clearance in [12] of 48.3 mL/min/kg. Further, the half-life in series [13] is 2.1 h. The Vd in series [14] is 4.7 L/kg. Besides, the microsomal CLint in series [4] came out at 150 µL/min/mg; in series [6], 230 µL/min/mg. Also, the concentration for a half-maximal effect (EC50) in series [5] and in [11] was more than 40000 nM throughout. In addition, the bioavailability in series [15] worked out at 10%. Besides, the fraction unbound in series [16] stood at 0.01. The compound further returned a CL free with Rattus norvegicus [17] of 4830 mL/min/kg. Besides, the IC50 stood at 19 nM in series [8] and 26 nM in [10]. This compound also had a fCmax with Rattus norvegicus [18] of 0.005 µM.

On to `O=C1C2=C(NC(=S)NC2c2cccc(OCc3cccnc3)c2)c2ccccc21` (stereo unspecified), for which the results for the solubility in series [1], in series [7] and in series [9] were 1 µg/mL (≈ 2.5 µM), 15 µg/mL (≈ 37.5 µM) and 140 µg/mL (≈ 350 µM), respectively. The results for the microsomal CLint in series [4] and in series [6] were 150 µL/min/mg and 250 µL/min/mg, respectively. Further, the EC50 in series [5] and in [11] was more than 40000 nM throughout. For the same compound, the results for the IC50 in series [8] and in [10] were 360 nM and 710 nM, respectively.

For the compound `COCCCOc1cccc(C2NC(=S)NC3=C2C(=O)c2ccccc23)n1` (stereo unspecified), the results for the solubility in [1], in series [7] and in [9] were 36 µg/mL (≈ 94.4 µM), 35 µg/mL (≈ 91.8 µM) and 17 µg/mL (≈ 44.6 µM), respectively. For the same compound, the microsomal CLint in series [4] amounted to 160 µL/min/mg; in series [6] it was 230 µL/min/mg. For the same compound, the EC50 in [5] and in [11] was more than 40000 nM throughout. For the same compound, the IC50 in [8] stood at 1000 nM; in series [10] it was 970 nM.

On to `COCCCOc1cccc([C@@H]2NC(=S)Nc3c2oc2ncccc32)c1`, for which the “Cp(f)” value in the series on Plasma stood at 370 nM. Moreover, in series [10], the IC50 was more than 40000 nM. Moreover, the inhibition result in the series listed under Rattus norvegicus [19] is “inactive”.

For `O=C1C2=C(NC(=S)NC2c2cccc(OCc3ccccn3)c2)c2ccccc21` (stereo unspecified), the results for the solubility in [1], in series [7] and in series [9] were 10 µg/mL (≈ 25 µM), 200 µg/mL (≈ 501 µM) and 1 µg/mL (≈ 2.5 µM), respectively. Moreover, the figures for the microsomal CLint in series [4] and in [6] were 180 µL/min/mg and 310 µL/min/mg, respectively. Also, the EC50 in series [5] and in [11] was more than 40000 nM in each case. Also, the figures for the IC50 in series [8] and in [10] were 230 nM and 300 nM, respectively.

In the case of `S=C1Nc2c(oc3ncccc23)C(c2cccc(OCc3cccnc3)c2)N1` (stereo unspecified), the solubility in series [1] is 15 µg/mL (≈ 38.6 µM); in [7], 21 µg/mL (≈ 54.1 µM); in series [9], 200 µg/mL (≈ 515 µM). The microsomal CLint in series [4] was 100 µL/min/mg; in series [6] it was 40 µL/min/mg. Also, the EC50 in [5] and in [11] was more than 40000 nM in each case. The IC50 in series [8] was 1300 nM; in series [10], 940 nM.

Values taken from ChEMBL document CHEMBL3352604, “Development of novel azabenzofuran TRPA1 antagonists as in vivo tools” (Bioorg Med Chem Lett, 2014).
